Results on 70 molecules are retold here after ChEMBL document CHEMBL4513216, “Probing the Open Global Health Chemical Diversity Library for Multistage-Active Starting Points for Next-Generation Antimalarials” (ACS Infect Dis, 2020).

The nature of the data set: Toxicity liver stage against HepG2, at 10uM. In kind it is cell-based. Also on record: test concentration 10 uM, cell line HepG2-A16-CD81EGFP. The settings on record: human, HepG2-A16-CD81EGFP cells; read-out: INHIBITION
The essentials: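 Uninfected HepG2-A16-CD81EGFP cells, 3 × 10^3 per well, 1536-well, plated on prespotted compound at 10 μM final, parasite-free screening media added to match infected plates; puromycin 10 μM positive, DMSO 0.5% negative; run in parallel with 48 h PbLuc assay at 37 °C, 5% CO2; viability by CellTiter-Glo luminescence, normalized to controls.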
With `CCCc1cc(NC(=O)c2cc(N3CCNC3=O)c(F)cc2F)n[nH]1`, the cytotoxicity at 10 µM is 12.3%.

As for `Cc1cccc(OCC2CCCN(C(=O)CCn3ccccc3=O)C2)c1` (stereo not given), the cytotoxicity at 10 µM is -0.987%.

On to `CC(=O)N[C@H]1C[C@@H](c2nc(-c3ccc4c(c3)OCO4)no2)N(C)C1`, for which the cytotoxicity at 10 µM is -2.92%.

`COCC1(CNC(=O)[C@@]23CNC[C@@H]2CN(C2CCCC2)C3)CC1`: the cytotoxicity at 10 µM is -11.9%.

For the molecule `Cc1c(C(=O)N2CC(Cc3nccc4ccn(C)c34)C2)cnn1C`, the cytotoxicity at 10 µM was -26.3%.

For the molecule `CCN(Cc1ccc2c(c1)OCCO2)C(=O)NC(C)Cn1ccnc1` (stereo not given), the cytotoxicity at 10 µM is -2.79%.

Take `O=S1(=O)NCC2(CCN(Cc3ccc(Cl)s3)C2)Oc2ncccc21` (stereo not given): the cytotoxicity at 10 µM worked out at 4.65%.

Take `O=C(NCc1ccccc1F)NCC(O)c1cccc(F)c1` (stereo not given): the cytotoxicity at 10 µM was -2.95%.

On to `CC(C)(C)NC(=O)NC(=O)CNC(C)(C)c1ccc2c(c1)OCCO2`, for which the cytotoxicity at 10 µM was -8.72%.

As to `CC(c1ccco1)n1cc(-c2cc(CN3CCCC3)cs2)nn1` (stereo not given), the cytotoxicity at 10 µM is -23.6%.

Take `CN1CCC(N2CC[C@H](c3nc4ccc(C(F)(F)F)cc4[nH]3)C2)CC1`: the cytotoxicity at 10 µM was -10.2%.

Take `N[C@@H](C(=O)N1CCN(c2ccccc2Cl)C(=O)C1)c1ccccc1`: the cytotoxicity at 10 µM is -0.823%.

Regarding `O=C(CCc1ccccc1F)N1CCCC(OCc2cccnc2)C1` (stereo not given), the cytotoxicity at 10 µM was -5.44%.

For the molecule `CC(C)(O)CN1CCN(C(=O)COCC(F)(F)F)CC1`, the cytotoxicity at 10 µM was -12.9%.

With `COCCn1ccc2ccc(NC(=O)NCc3noc(C)n3)cc21`, the cytotoxicity at 10 µM stood at 7.36%.

On to `CCOCc1ncn2c1CN(C(=O)Nc1cccc(F)c1)CC2`, for which the cytotoxicity at 10 µM came out at 1.03%.

`CC(C)NC(=O)c1cc(-c2ccc(S(C)(=O)=O)cc2)nc2c1cnn2C`: the cytotoxicity at 10 µM came to 4.21%.

Take `O=C(CCc1cn[nH]c1)N1C[C@@H](CN2CCCCCC2)[C@@H](CO)C1`: the cytotoxicity at 10 µM was found to be 2.62%.

Turning to `CCc1cc(NCCCc2nc(C)no2)nc(-c2ccncc2)n1`, the cytotoxicity at 10 µM was 2.63%.

For `Cc1cc(C)c(CNC(=O)N2CCC(N3CCNC3=O)CC2)c(=O)[nH]1`, the cytotoxicity at 10 µM stood at 4.16%.

On to `CNc1ncc(CN(C)C(=O)c2cccc(CC3CCNCC3)c2)cn1`, for which the cytotoxicity at 10 µM is -19.7%.

Regarding `O=C(NCCc1cc(N2CCOCC2)nc(NC2CC2)n1)C1CCCO1` (stereo not given), the cytotoxicity at 10 µM came to 2.61%.

In the case of `COc1cccc(-n2cc3[nH]c(=O)n(Cc4cccc(F)c4)n3c2=O)c1`, the cytotoxicity at 10 µM came to 0.647%.

Turning to `CN1C(=O)CC(C(=O)O)C12CCN(Cc1cc(Cl)ccc1F)CC2` (stereo not given), the cytotoxicity at 10 µM stood at 5.64%.

As for `CN(C)S(=O)(=O)Nc1ccc(-n2nncc2C(F)(F)F)cc1`, the cytotoxicity at 10 µM was -2.64%.

Take `CC(C)n1cc(-n2cc3nc(N4CCOCC4)[nH]cc-3c2=O)cn1`: the cytotoxicity at 10 µM was 4.48%.

For `CCn1nc2c(cc1=O)CN(CCCOc1ccc(C#N)cc1)CC2`, the cytotoxicity at 10 µM was 14%.

As to `COCc1cccc(CNc2cnn(C(C)(C)C)c(=O)c2Cl)c1`, the cytotoxicity at 10 µM was 59.2%.

Consider `CN(C)c1ncc(NC(=O)c2ccccc2C(F)(F)F)cn1`, for which the cytotoxicity at 10 µM was -9.66%.

As for `Cc1cc(C)cc(CN2CCC3(CC2)CC(Nc2ncccn2)CO3)c1` (stereo not given), the cytotoxicity at 10 µM was found to be 5.39%.

As for `CCc1ccc(C(=O)N2CCCC2c2c(C)nn(C)c2OC)o1` (stereo not given), the cytotoxicity at 10 µM amounted to 6.16%.

Turning to `NC(=O)NC(=O)CNc1cccc(C(=O)c2ccccc2)c1`, the cytotoxicity at 10 µM was found to be 7.95%.

Turning to `CCN1CCC(N2CCN(c3cc(-c4nc(C)no4)ccn3)CC2)CC1`, the cytotoxicity at 10 µM is -3.79%.

For the molecule `CC(NC(N)=O)C(=O)Nc1ccc(OCc2cccc(F)c2)c(F)c1` (stereo not given), the cytotoxicity at 10 µM is -12.3%.

Consider `CC(C)(C)c1cc(NC(=O)C2COCCO2)n(-c2ccccn2)n1` (stereo not given), for which the cytotoxicity at 10 µM is -3.49%.

Take `Cn1ccc(C(=O)NCCOc2ccc(C(C)(C)C)cc2)cc1=O`: the cytotoxicity at 10 µM is 9.71%.

`CNc1cc(N2CCCC2CNCc2ccc(C)o2)ncn1` (stereo not given): the cytotoxicity at 10 µM is -2.69%.

For the molecule `Cc1ccc(Cl)c2ccc(NC(CO)CO)nc12`, the cytotoxicity at 10 µM is -12.1%.

On to `NCC(=O)N1CCCC(c2ccnc(Nc3cnccn3)n2)C1` (stereo not given), for which the cytotoxicity at 10 µM was 2.66%.

In the case of `Cc1noc(C(C)C)c1C(=O)NCc1cccc(CN(C)C)c1`, the cytotoxicity at 10 µM is -8.23%.

Regarding `O=c1nc(SCc2ccncc2)c2c(n1CCO)CCC2`, the cytotoxicity at 10 µM stood at 6.9%.

Consider `CCCn1nc(-c2nc(COC)no2)ccc1=O`, for which the cytotoxicity at 10 µM is -11.6%.

`CC1CN(C)CCN1CC(=O)NCCOc1cccc(F)c1` (stereo not given): the cytotoxicity at 10 µM was -11.7%.

In the case of `COCCN1CCCC(O)(CN2CCN(c3ccncc3C)CC2)C1=O` (stereo not given), the cytotoxicity at 10 µM was -6.45%.

`COc1ncc(NC(=O)Nc2cc(C)ccc2OC)cn1`: the cytotoxicity at 10 µM was 2.76%.

`CCN1C(=O)CC(c2cnn(C)c2)C12CCN(C(=O)c1ccoc1)CC2` (stereo not given): the cytotoxicity at 10 µM was 9.61%.

As for `Cc1cnc(NC(=O)NCCOc2ncccc2Cl)s1`, the cytotoxicity at 10 µM amounted to 6.62%.

Consider `CCN1CCc2c(cccc2NC(=O)N(C)C2CCSC2)C1` (stereo not given), for which the cytotoxicity at 10 µM is -49.1%.

On to `CCOCC1CN(C(=O)C2CCOCC2)Cc2cnn(C)c21` (stereo not given), for which the cytotoxicity at 10 µM is -1.05%.

On to `Cn1ccc(NC(=O)CN2C[C@@H]3CC[C@H]2CN(S(C)(=O)=O)C3)n1`, for which the cytotoxicity at 10 µM was -14.2%.

For `CC(C)c1nc(N2CC[C@@H](N(C)CCc3ccccn3)[C@H](O)C2)no1`, the cytotoxicity at 10 µM was -0.662%.

Turning to `COCC1CN(C(=O)c2cccc(C)n2)Cc2nccn2C1` (stereo not given), the cytotoxicity at 10 µM was -103%.

With `COCCc1noc(CN2CCN(CC(O)c3ccccc3)CC2)n1` (stereo not given), the cytotoxicity at 10 µM was 2.67%.

Turning to `CCCOC1CCCN(c2ncnc3c2CCN(C(=O)C2CC2)C3)C1` (stereo not given), the cytotoxicity at 10 µM was found to be 4.84%.

As to `CNc1ncc(CN(C)C(=O)c2cccc(Cn3cccn3)c2)cn1`, the cytotoxicity at 10 µM was determined as 1.32%.

As for `CC(C)c1nc(CN(C)C(=O)c2ccc3c(c2)OCO3)cs1`, the cytotoxicity at 10 µM was -1.1%.

In the case of `O=C1CCCN1C1CCCN(CCOc2ccc(F)cc2)C1` (stereo not given), the cytotoxicity at 10 µM was found to be 7.62%.

As for `CC(C)CCN1CCC2(CNS(=O)(=O)c3cccnc3O2)C1` (stereo not given), the cytotoxicity at 10 µM is 4.1%.

On to `CCCn1ncc(CN2C[C@@H]3CCCN3C[C@@H]2CCSC)c1C`, for which the cytotoxicity at 10 µM was 4.06%.

Regarding `CC(CN1CCC(CCO)CC1)n1cnc2ccccc21` (stereo not given), the cytotoxicity at 10 µM is 5.34%.

For the molecule `N#Cc1ccc(NC2CCN(c3ncccn3)CC2)cc1Cl`, the cytotoxicity at 10 µM is 8.8%.

Take `Fc1ccc(-c2nc(CN3CCn4c(nnc4C4CC4)C3)co2)cc1`: the cytotoxicity at 10 µM is -7.72%.

Regarding `O=C(CCn1cnc2cc(F)c(F)cc21)N1CCN2CCCCC2C1` (stereo not given), the cytotoxicity at 10 µM was -12.3%.

Regarding `c1ccc(CN2CCCC(c3nccnc3-n3ccnc3)C2)cc1` (stereo not given), the cytotoxicity at 10 µM was -4.56%.

For the molecule `CCN(C(C)=O)C1CCN(c2nccc(CCC(F)(F)F)n2)C1` (stereo not given), the cytotoxicity at 10 µM is -4.39%.

For `CCc1cc(NCCCNS(C)(=O)=O)nc(-c2ccncc2)n1`, the cytotoxicity at 10 µM was 3.62%.

Take `COc1cccc(Cn2cccc(C#N)c2=O)c1`: the cytotoxicity at 10 µM worked out at 11.3%.

Regarding `COCCn1ccc2c(C(=O)Nc3nc4c(s3)CCC4)cccc21`, the cytotoxicity at 10 µM is 1.82%.

Regarding `C[C@@H]1CN(C(=O)CCN2CCCC2)CC[C@@]1(O)C1CCOCC1`, the cytotoxicity at 10 µM is -5.15%.

As for `O=C(O)c1ccccc1-c1ccc(CN2CCC(CO)C2)cc1` (stereo not given), the cytotoxicity at 10 µM is -14.6%.
